Measured values pooled from the literature.
Lines come from different studies, so protocols differ.
Target: Mitogen-activated protein kinase kinase kinase 5 (MAP3K5, Homo sapiens, UniProt Q99683)
One construct used (Q99683 1-1374): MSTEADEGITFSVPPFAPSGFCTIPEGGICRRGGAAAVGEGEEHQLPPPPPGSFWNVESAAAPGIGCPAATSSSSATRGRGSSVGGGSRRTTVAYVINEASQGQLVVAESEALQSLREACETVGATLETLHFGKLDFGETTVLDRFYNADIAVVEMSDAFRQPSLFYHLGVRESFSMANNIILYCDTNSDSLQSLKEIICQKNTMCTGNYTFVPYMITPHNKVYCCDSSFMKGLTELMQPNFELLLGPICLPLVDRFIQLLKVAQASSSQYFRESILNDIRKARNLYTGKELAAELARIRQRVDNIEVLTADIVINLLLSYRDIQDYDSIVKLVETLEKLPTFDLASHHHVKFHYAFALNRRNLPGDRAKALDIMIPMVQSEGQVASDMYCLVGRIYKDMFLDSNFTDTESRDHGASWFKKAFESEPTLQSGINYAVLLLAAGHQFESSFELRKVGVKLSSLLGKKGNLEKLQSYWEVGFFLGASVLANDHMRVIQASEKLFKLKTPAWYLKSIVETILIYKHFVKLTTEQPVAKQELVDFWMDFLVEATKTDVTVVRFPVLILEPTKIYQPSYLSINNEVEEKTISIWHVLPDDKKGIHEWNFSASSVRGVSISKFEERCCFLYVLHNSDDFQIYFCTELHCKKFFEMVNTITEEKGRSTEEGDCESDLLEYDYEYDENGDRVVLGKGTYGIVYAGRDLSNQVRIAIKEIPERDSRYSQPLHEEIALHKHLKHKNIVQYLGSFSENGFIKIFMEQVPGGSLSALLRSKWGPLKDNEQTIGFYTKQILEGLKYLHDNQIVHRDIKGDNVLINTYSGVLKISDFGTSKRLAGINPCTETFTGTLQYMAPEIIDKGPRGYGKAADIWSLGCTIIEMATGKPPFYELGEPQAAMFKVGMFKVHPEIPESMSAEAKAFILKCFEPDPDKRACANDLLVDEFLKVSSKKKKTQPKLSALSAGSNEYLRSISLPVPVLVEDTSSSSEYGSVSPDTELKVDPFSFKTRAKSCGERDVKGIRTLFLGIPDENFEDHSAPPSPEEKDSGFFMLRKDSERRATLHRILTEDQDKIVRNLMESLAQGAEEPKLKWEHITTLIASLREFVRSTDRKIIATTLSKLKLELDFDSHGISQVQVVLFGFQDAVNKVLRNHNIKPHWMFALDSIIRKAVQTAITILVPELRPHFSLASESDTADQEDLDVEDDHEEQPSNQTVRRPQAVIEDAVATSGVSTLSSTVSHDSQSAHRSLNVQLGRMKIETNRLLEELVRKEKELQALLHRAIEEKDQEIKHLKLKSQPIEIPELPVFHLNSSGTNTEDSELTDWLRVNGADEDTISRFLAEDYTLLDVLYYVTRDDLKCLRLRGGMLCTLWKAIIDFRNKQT

Cc1cnn2ncc(-c3ccnc(N(C)C)n3)c2c1 has a remaining binding of 100% (binding; 1 µM).
Nc1ncc2c(n1)-c1c([nH]c3ccc(C#CC4CC4)cc13)CCCC2 has a remaining binding of 100% (binding, competition with immobilised ligand; 1 µM).
N#Cc1ccc(Nc2ccc3[nH]c(=O)[nH]c3c2)c(Cl)c1 has a remaining binding of 90% (cell-free assay, competition with immobilised ligand; 1 µM).
The remaining binding of O=C(c1ccc(Nc2ncc(Cl)c(-c3cc4ccccc4s3)n2)cc1)N1CCC(N2CCCC2)CC1 is reported as 100% (binding, competition with immobilised ligand; 1 µM).
F[C@@H]1CCN(c2nccc(-c3cnn4ncccc34)n2)C1 has a remaining binding of 83% (binding; 1 µM).
COc1ncc2cc3ccccc3nc2c1C#N gave a remaining binding of 96% (cell-free assay, competition with immobilised ligand; 5 µM).
The remaining binding of O=C(NCCCN1CCOCC1)c1ccc(Nc2nccc(-c3cc4ccccc4s3)n2)cc1 is reported as 100% (binding, competition with immobilised ligand; 1 µM).
CCCOc1ccc([C@@H]2[C@@H](C(=O)O)[C@H](c3ccc4c(c3)OCO4)CN2CC(=O)Nc2c(CC)cccc2CC)cc1 gave a remaining binding of 97% (cell-free assay, competition with immobilised ligand; 1 µM).
O=C(NCCCN1CCOCC1)c1ccc(Nc2ncc(Cl)c(-c3ccc(Cl)s3)n2)cc1 has a remaining binding of 100% (binding, competition with immobilised ligand; 1 µM).
With CNC(=O)[C@@H]1CC[C@@H](n2c(-c3ccc4cnccc4c3)nc3ccc(C(=O)NCc4cccc(C(N)=O)c4)cc32)C1 the remaining binding was 92% (binding, competition with immobilised ligand; 1 µM).
O=C(NCC1CCOCC1)c1n[nH]cc1NC(=O)c1c(F)cccc1F has a remaining binding of 87% (binding, competition with immobilised ligand; 1 µM).
The remaining binding of N[C@H]1CCN(c2nccc(-c3cnn4ncccc34)n2)C1 is reported as 99% (binding; 1 µM).
O=C(Nc1ccc(Oc2ccc(F)cc2)cc1)N1CCc2ncccc2[C@H]1c1ccc(F)cc1 has a remaining binding of 87% (cell-free assay, competition with immobilised ligand; 1 µM).
CN(CCCC(F)(F)F)c1nccc(-c2cnn3ncccc23)n1 has a remaining binding of 76% (binding; 1 µM).
C[C@H](c1ccnc(Nc2nc3ccc(-c4cc(N(C)C)ncn4)cc3[nH]2)c1)N1CCN(C(=O)CC(F)(F)F)CC1 has a remaining binding of 100% (cell-free assay, competition with immobilised ligand; 0.1 µM).
For c1cncc(-c2cccc(Nc3nccc(NC4CCCCC4)n3)c2)c1, the remaining binding was 100% (binding, competition with immobilised ligand; 10 µM).
The remaining binding of C[C@@H](c1ccc(-n2cnc3c(N)ncnc32)cc1)N1CCc2nn(C)c(Cc3ccccc3)c2C1=O is reported as 95% (binding, competition with immobilised ligand; 0.1 µM).
The remaining binding of Cc1cc(C)c(-n2ccn3nc(-c4cccnc4)cc23)cc1NC(=O)c1cc(C#N)cc(S(F)(F)(F)(F)F)c1 is reported as 100% (cell-free assay, competition with immobilised ligand; 0.1 µM).
With CN(C)c1ncc(F)c(-c2cnn3ncccc23)n1 the remaining binding was 100% (binding; 1 µM).
With CNC(=O)Nc1ccc2c(c1)CC[C@@]21OC(=O)N(CC(=O)N(Cc2ccc(F)cc2)[C@@H](C)C(F)(F)F)C1=O the remaining binding was 94% (cell-free assay, competition with immobilised ligand; 1 µM).
CN(C)c1nccc(-c2cnn3ncccc23)n1 gave a remaining binding of 87% (binding; 1 µM).
